pEC50, pIC50: −log10 of the molar value. Values after ≈ are worked out from the molar mass of the structure shown.
Assays:
MCF7 [1] = experiment: Antiproliferative activity against human MCF7 cells after 72 hrs by MTT assay; type: functional, cell-based; settings: MCF7, 72 h
Method in brief: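 EC50 was derived from a repeat 72 h MTT assay in CCRF-CEM or MCF-7 cells. It is the concentration killing 50% of tumour cells compared with control cells incubated without inhibitor in 0.5% DMSO.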

Candida albicans [2] = experiment: Growth inhibition of Candida albicans ATCC 90028 at 4 uM incubated for 48 hrs at 35 degC by broth microdilution method relative to control; type: functional; settings: ATCC 90028, 48 h
Candida albicans [3] = experiment: Growth inhibition of Candida albicans ATCC 90028 at 0.125 ug/ml incubated for 18 hrs at 35 degC by broth microdilution method relative to control; type: functional; settings: ATCC 90028, 18 h, read-out: GI
MCF7 [4] = experiment: Antiproliferative activity against human MCF7 cells assessed as cell viability at 200 uM after 72 hrs by MTT assay; type: functional; settings: MCF7, 72 h, read-out: Activity
Method in brief: (§1)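 MTT viability assay in CCRF-CEM and MCF-7 cells after 72 h exposure at 25, 50, 100 and 200 µM. Results are relative to control cells without inhibitor in 0.5% DMSO. Done in triplicate; values are means ± SD of three independent experiments.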

CCRF-CEM [5] = experiment: Antiproliferative activity against human CCRF-CEM cells assessed as cell viability at 100 uM after 72 hrs by MTT assay; type: functional; settings: read-out: Activity; method in brief: as §1
Candida albicans [6] = experiment: Growth inhibition of Candida albicans ATCC 90028 at 0.25 ug/ml incubated for 4 hrs at 35 degC by broth microdilution method relative to control; type: functional; settings: ATCC 90028, 4 h, read-out: GI
Candida albicans [7] = experiment: Fungicidal activity against Candida albicans ATCC 90028 assessed as log reduction in cell viability at 16 ug/ml after 48 hrs at 35 degC; type: functional
Method in brief: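 MFC assay on C. albicans ATCC 90028 following M27-A3, at the molar equivalent of 16 µg/mL. CFU of treated cells were compared with CFU of the untreated inoculum. Activity is given as lg R = lg CFU/mL control − lg CFU/mL treated, and lg R ≥3 was defined as fungicidal. Values are means of two independent experiments.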

CCRF-CEM [8] = experiment: Antiproliferative activity against human CCRF-CEM cells assessed as cell viability at 50 uM after 72 hrs by MTT assay; type: functional; settings: read-out: Activity; method in brief: as §1
Candida albicans [9] = experiment: Growth inhibition of Candida albicans ATCC 90028 at 1 ug/ml incubated for 18 hrs at 35 degC by broth microdilution method relative to control; type: functional; settings: ATCC 90028, 18 h, read-out: GI
Candida albicans [10] = experiment: Inhibition of cell adhesion of Candida albicans ATCC 90028 to African green monkey Vero cells at 2 ug/ml relative to untreated control; type: functional; settings: ATCC 90028, Vero
Candida albicans [11] = experiment: Growth inhibition of Candida albicans ATCC 90028 at 16 ug/ml incubated for 18 hrs at 35 degC by broth microdilution method relative to control; type: functional; settings: ATCC 90028, 18 h, read-out: GI
Candida albicans [12] = experiment: Antifungal activity against Candida albicans ATCC 90028 assessed as reduction in cell viability at 1022.5 to 0.06 uM after 48 hrs in presence of ergosterol by XTT assay; type: functional; settings: ATCC 90028, 48 h
[13] = Toxicity in Galleria mellonella larvae infected with Candida albicans ATCC 90028 infected with 20 uM compound pre-treated cell suspensions assessed as survival incubated in dark for 144 hrs at 30 degC and measured every 24 hrs; type: organism-based; settings: in vivo
Candida albicans [14] = experiment: Growth inhibition of Candida albicans ATCC 90028 at 8 ug/ml incubated for 48 hrs at 35 degC by broth microdilution method relative to control; type: functional; settings: ATCC 90028, 48 h, read-out: GI
Candida albicans [15] = experiment: Inhibition of biofilm formation of Candida albicans ATCC 90028 after 48 hrs by XTT assay; type: functional, organism-based; settings: ATCC 90028, 48 h
MCF7 [16] = experiment: Antiproliferative activity against human MCF7 cells assessed as cell viability at 25 uM after 72 hrs by MTT assay; type: functional; settings: MCF7, 72 h, read-out: Activity; method in brief: as §1
Candida albicans [17] = experiment: Fungicidal activity against Candida albicans ATCC 90028 assessed as drug level causing 3 fold reduction in bacterial count after 48 hrs at 35 degC; type: functional; settings: ATCC 90028, 48 h
Candida albicans [18] = experiment: Growth inhibition of Candida albicans ATCC 90028 at 2 ug/ml incubated for 4 hrs at 35 degC by broth microdilution method relative to control; type: functional; settings: ATCC 90028, 4 h, read-out: GI
Candida albicans [19] = experiment: Growth inhibition of Candida albicans ATCC 90028 at 8 ug/ml incubated for 4 hrs at 35 degC by broth microdilution method relative to control; type: functional; settings: ATCC 90028, 4 h, read-out: GI
Candida albicans [20] = experiment: Growth inhibition of Candida albicans ATCC 90028 at 0.0313 ug/ml incubated for 4 hrs at 35 degC by broth microdilution method relative to control; type: functional; settings: ATCC 90028, 4 h, read-out: GI
Candida albicans [21] = experiment: Inhibition of cell adhesion of Candida albicans ATCC 90028 to African green monkey Vero cells at 16 ug/ml relative to untreated control; type: functional; settings: ATCC 90028, Vero
Candida albicans [22] = experiment: Growth inhibition of Candida albicans ATCC 90028 at 0.25 ug/ml incubated for 18 hrs at 35 degC by broth microdilution method relative to control; type: functional; settings: ATCC 90028, 18 h, read-out: GI
Candida albicans [23] = experiment: Growth inhibition of Candida albicans ATCC 90028 at 0.0625 ug/ml incubated for 4 hrs at 35 degC by broth microdilution method relative to control; type: functional; settings: ATCC 90028, 4 h, read-out: GI
CCRF-CEM [24] = experiment: Antiproliferative activity against human CCRF-CEM cells assessed as cell viability at 25 uM after 72 hrs by MTT assay; type: functional; settings: read-out: Activity; method in brief: as §1
Candida albicans [25] = experiment: Inhibition of cell adhesion of Candida albicans ATCC 90028 to African green monkey Vero cells at 0.0625 ug/ml relative to untreated control; type: functional; settings: ATCC 90028, Vero
Candida albicans [26] = experiment: Growth inhibition of Candida albicans ATCC 90028 at 0.5 ug/ml incubated for 4 hrs at 35 degC by broth microdilution method relative to control; type: functional; settings: ATCC 90028, 4 h, read-out: GI
Candida albicans [27] = experiment: Growth inhibition of Candida albicans ATCC 90028 at 8 ug/ml incubated for 18 hrs at 35 degC by broth microdilution method relative to control; type: functional; settings: ATCC 90028, 18 h, read-out: GI
MCF7 [28] = experiment: Antiproliferative activity against human MCF7 cells assessed as cell viability at 100 uM after 72 hrs by MTT assay; type: functional; settings: MCF7, 72 h, read-out: Activity; method in brief: as §1
Candida albicans [29] = experiment: Growth inhibition of Candida albicans ATCC 90028 at 16 ug/ml incubated for 48 hrs at 35 degC by broth microdilution method relative to control; type: functional; settings: ATCC 90028, 48 h, read-out: GI
Vero = experiment: Cytotoxicity in African green monkey Vero cells up to 64 ug/ml incubated for 3 to 18 hrs by XTT assay; type: cell-based; settings: chlorocebus sabaeus
[30] = Toxicity in Galleria mellonella larvae infected with Candida albicans ATCC 90028 infected with 31 uM compound pre-treated cell suspensions assessed as survival incubated in dark for 144 hrs at 30 degC and measured every 24 hrs; type: organism-based; settings: in vivo
Candida albicans [31] = experiment: Growth inhibition of Candida albicans ATCC 90028 at 0.0313 ug/ml incubated for 18 hrs at 35 degC by broth microdilution method relative to control; type: functional; settings: ATCC 90028, 18 h, read-out: GI
CCRF-CEM [32] = experiment: Antiproliferative activity against human CCRF-CEM cells assessed as cell viability at 200 uM after 72 hrs by MTT assay; type: functional; settings: read-out: Activity; method in brief: as §1
Candida albicans [33] = experiment: Growth inhibition of Candida albicans ATCC 90028 at 4 ug/ml incubated for 18 hrs at 35 degC by broth microdilution method relative to control; type: functional; settings: ATCC 90028, 18 h, read-out: GI
Candida albicans [34] = experiment: Growth inhibition of Candida albicans ATCC 90028 at 1 ug/ml incubated for 4 hrs at 35 degC by broth microdilution method relative to control; type: functional; settings: ATCC 90028, 4 h, read-out: GI

Structure (SMILES): CC(Cn1cnc2c1c(=O)n(C)c(=O)n2C)OCc1cn(CCCn2nc3c(Br)c(Br)c(Br)c(Br)c3n2)nn1 (stereo not given)
- pEC50 (MCF7 [1]): 4.10
- MIC (Candida albicans [2]): 10 µM (≈ 7.94 µg/mL)
- inhibition of growth at 0.125 µg/mL (Candida albicans [3]): 99.1%
- viability at 200 µM (MCF7 [4]): 53.7%
- viability at 100 µM (CCRF-CEM [5]): 0%
- inhibition of growth at 0.25 µg/mL (Candida albicans [6]): 99.1%
- log(activity) (Candida albicans [7]): 8
- viability at 50 µM (CCRF-CEM [8]): 0%
- inhibition of growth at 1 µg/mL (Candida albicans [9]): 99.4%
- inhibition at 2 µg/mL (Candida albicans [10]): 89%
- inhibition of growth at 16 µg/mL (Candida albicans [11]): 100%
- MIC (Candida albicans [12]): 8 µM
- survival at 24 h, 20 µM [13]: 90 to 100%
- inhibition of growth at 8 µg/mL (Candida albicans [14]): 99.9%
- pIC50 (Candida albicans [15]): 4.70
- viability at 25 µM (MCF7 [16]): 58.3%
- MFC (Candida albicans [17]): 5 µM (≈ 3.97 µg/mL)
- inhibition of growth at 2 µg/mL (Candida albicans [18]): 99.1%
- inhibition of growth at 8 µg/mL (Candida albicans [19]): 99.1%
- inhibition of growth at 0.0313 µg/mL (Candida albicans [20]): 99.1%
- inhibition at 16 µg/mL (Candida albicans [21]): 100%
- inhibition of growth at 0.25 µg/mL (Candida albicans [22]): 99.4%
- inhibition of growth at 0.0625 µg/mL (Candida albicans [23]): 99%
- viability at 25 µM (CCRF-CEM [24]): 0%
- inhibition at 0.0625 µg/mL (Candida albicans [25]): 89%
- inhibition of growth at 0.5 µg/mL (Candida albicans [26]): 99.1%
- inhibition of growth at 8 µg/mL (Candida albicans [27]): 100%
- viability at 100 µM (MCF7 [28]): 59.1%
- inhibition of growth at 16 µg/mL (Candida albicans [29]): 100%
- Activity (Vero): Non-Toxic
- survival at 24 h, 31 µM [30]: 90 to 100%
- inhibition of growth at 0.0313 µg/mL (Candida albicans [31]): 99.1%
- viability at 200 µM (CCRF-CEM [32]): 0%
- inhibition of growth at 4 µg/mL (Candida albicans [33]): 100%
- inhibition of growth at 1 µg/mL (Candida albicans [34]): 99.1%

Structure (SMILES): CC(CN1c2ccccc2Sc2ccccc21)OC(=O)OC(C)Cn1cnc2c1c(=O)n(C)c(=O)n2C (stereo not given)
- pEC50 (MCF7 [1]): 4.10
- MIC (Candida albicans [2]): 4 µM (≈ 2.09 µg/mL)
- inhibition of growth at 0.125 µg/mL (Candida albicans [3]): 99.9%
- viability at 200 µM (MCF7 [4]): 20.8%
- viability at 100 µM (CCRF-CEM [5]): 0%
- inhibition of growth at 0.25 µg/mL (Candida albicans [6]): 99%
- log(activity) (Candida albicans [7]): 8
- viability at 50 µM (CCRF-CEM [8]): 7.9%
- inhibition of growth at 1 µg/mL (Candida albicans [9]): 100%
- inhibition at 2 µg/mL (Candida albicans [10]): 89%
- inhibition of growth at 16 µg/mL (Candida albicans [11]): 100%
- MIC (Candida albicans [12]): 38 µM
- survival at 24 h, 20 µM [13]: 90 to 100%
- inhibition of growth at 8 µg/mL (Candida albicans [14]): 100%
- pIC50 (Candida albicans [15]): 3.61
- viability at 25 µM (MCF7 [16]): 58.8%
- MFC (Candida albicans [17]): 15 µM (≈ 7.82 µg/mL)
- inhibition of growth at 2 µg/mL (Candida albicans [18]): 99.5%
- inhibition of growth at 8 µg/mL (Candida albicans [19]): 100%
- inhibition of growth at 0.0313 µg/mL (Candida albicans [20]): 99.2%
- inhibition at 16 µg/mL (Candida albicans [21]): 100%
- inhibition of growth at 0.25 µg/mL (Candida albicans [22]): 99.9%
- inhibition of growth at 0.0625 µg/mL (Candida albicans [23]): 99.1%
- viability at 25 µM (CCRF-CEM [24]): 22.1%
- inhibition at 0.0625 µg/mL (Candida albicans [25]): 89%
- inhibition of growth at 0.5 µg/mL (Candida albicans [26]): 99.1%
- inhibition of growth at 8 µg/mL (Candida albicans [27]): 100%
- viability at 100 µM (MCF7 [28]): 27.1%
- inhibition of growth at 16 µg/mL (Candida albicans [29]): 100%
- Activity (Vero): Non-Toxic
- survival at 24 h, 31 µM [30]: 90 to 100%
- inhibition of growth at 0.0313 µg/mL (Candida albicans [31]): 99.6%
- viability at 200 µM (CCRF-CEM [32]): 0%
- inhibition of growth at 4 µg/mL (Candida albicans [33]): 100%
- inhibition of growth at 1 µg/mL (Candida albicans [34]): 99.5%

From ChEMBL document CHEMBL4229342, “Synthesis of novel proxyphylline derivatives with dual Anti-Candida albicans and anticancer activity” (Eur J Med Chem, 2018)
